Among the data in ChEMBL document CHEMBL3351316, “Scaffold hopping approach on the route to selective tankyrase inhibitors” (Eur J Med Chem, 2014) are inhibition and IC50 values, retold here.

Assay [1] addresses T1, Protein mono-ADP-ribosyltransferase PARP11 (Homo sapiens) (UniProt Q9NR21).
T1 sequence (whole entry): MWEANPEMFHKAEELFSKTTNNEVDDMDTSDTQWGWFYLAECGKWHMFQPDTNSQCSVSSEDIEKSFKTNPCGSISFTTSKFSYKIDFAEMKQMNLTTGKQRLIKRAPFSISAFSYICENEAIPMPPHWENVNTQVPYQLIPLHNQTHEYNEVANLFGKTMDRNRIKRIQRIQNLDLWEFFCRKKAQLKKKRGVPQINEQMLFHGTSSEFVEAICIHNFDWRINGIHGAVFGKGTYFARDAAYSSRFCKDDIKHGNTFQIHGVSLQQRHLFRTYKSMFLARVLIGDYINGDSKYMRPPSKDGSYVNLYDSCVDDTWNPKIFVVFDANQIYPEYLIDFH
Nature of the assay: Inhibition of human recombinant PARP11 at 10 uM incubated for 1 hr using NAD+, biotinylated NAD+ and activated DNA by luminescence based assay. The gist of the method:
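Recombinant PARP enzyme reactions were run in duplicate for 1 h at rt on histone-coated plates in Tris·HCl pH 8.0 buffer with NAD+, biotinylated NAD+ and activated DNA. Detection used streptavidin-HRP for 30 min at rt, then a chemiluminescent developer. % inhibition = 100 − % activity, scaled between the no-compound (100%) and no-enzyme (0%) signals.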

The target of another assay is T2, Tankyrase 1/2 (Homo sapiens, UniProt Q9H2K2+O95271).
T2 sequence (Q9H2K2 whole entry): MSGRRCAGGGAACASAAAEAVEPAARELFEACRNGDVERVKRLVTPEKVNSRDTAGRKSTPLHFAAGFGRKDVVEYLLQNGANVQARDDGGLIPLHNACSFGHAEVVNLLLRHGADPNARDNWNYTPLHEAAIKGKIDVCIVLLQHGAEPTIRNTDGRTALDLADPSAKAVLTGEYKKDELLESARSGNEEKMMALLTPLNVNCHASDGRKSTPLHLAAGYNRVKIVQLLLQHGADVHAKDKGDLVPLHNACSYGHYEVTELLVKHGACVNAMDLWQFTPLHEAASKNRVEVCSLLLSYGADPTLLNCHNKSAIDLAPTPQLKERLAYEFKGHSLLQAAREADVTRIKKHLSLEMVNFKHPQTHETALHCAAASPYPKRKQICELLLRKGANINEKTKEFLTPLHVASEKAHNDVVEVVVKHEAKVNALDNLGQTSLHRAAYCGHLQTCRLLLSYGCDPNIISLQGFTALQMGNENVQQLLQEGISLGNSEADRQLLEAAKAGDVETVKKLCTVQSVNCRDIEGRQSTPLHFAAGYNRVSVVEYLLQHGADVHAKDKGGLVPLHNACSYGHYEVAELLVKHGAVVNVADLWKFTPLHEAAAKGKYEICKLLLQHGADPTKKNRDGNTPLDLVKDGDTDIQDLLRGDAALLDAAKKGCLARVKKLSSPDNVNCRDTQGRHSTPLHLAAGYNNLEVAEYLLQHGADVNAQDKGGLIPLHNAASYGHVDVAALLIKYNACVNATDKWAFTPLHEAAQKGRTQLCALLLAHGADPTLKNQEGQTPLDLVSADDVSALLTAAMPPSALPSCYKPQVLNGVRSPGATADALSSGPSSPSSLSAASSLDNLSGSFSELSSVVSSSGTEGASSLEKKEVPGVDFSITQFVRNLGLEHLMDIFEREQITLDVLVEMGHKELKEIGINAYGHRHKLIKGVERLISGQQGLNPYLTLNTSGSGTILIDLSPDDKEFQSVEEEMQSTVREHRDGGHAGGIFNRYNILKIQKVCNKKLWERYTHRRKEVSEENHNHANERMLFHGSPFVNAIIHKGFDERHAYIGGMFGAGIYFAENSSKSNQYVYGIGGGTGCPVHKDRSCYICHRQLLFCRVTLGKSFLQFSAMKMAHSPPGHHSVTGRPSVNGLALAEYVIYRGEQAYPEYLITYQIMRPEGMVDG
T2 sequence (O95271 whole entry): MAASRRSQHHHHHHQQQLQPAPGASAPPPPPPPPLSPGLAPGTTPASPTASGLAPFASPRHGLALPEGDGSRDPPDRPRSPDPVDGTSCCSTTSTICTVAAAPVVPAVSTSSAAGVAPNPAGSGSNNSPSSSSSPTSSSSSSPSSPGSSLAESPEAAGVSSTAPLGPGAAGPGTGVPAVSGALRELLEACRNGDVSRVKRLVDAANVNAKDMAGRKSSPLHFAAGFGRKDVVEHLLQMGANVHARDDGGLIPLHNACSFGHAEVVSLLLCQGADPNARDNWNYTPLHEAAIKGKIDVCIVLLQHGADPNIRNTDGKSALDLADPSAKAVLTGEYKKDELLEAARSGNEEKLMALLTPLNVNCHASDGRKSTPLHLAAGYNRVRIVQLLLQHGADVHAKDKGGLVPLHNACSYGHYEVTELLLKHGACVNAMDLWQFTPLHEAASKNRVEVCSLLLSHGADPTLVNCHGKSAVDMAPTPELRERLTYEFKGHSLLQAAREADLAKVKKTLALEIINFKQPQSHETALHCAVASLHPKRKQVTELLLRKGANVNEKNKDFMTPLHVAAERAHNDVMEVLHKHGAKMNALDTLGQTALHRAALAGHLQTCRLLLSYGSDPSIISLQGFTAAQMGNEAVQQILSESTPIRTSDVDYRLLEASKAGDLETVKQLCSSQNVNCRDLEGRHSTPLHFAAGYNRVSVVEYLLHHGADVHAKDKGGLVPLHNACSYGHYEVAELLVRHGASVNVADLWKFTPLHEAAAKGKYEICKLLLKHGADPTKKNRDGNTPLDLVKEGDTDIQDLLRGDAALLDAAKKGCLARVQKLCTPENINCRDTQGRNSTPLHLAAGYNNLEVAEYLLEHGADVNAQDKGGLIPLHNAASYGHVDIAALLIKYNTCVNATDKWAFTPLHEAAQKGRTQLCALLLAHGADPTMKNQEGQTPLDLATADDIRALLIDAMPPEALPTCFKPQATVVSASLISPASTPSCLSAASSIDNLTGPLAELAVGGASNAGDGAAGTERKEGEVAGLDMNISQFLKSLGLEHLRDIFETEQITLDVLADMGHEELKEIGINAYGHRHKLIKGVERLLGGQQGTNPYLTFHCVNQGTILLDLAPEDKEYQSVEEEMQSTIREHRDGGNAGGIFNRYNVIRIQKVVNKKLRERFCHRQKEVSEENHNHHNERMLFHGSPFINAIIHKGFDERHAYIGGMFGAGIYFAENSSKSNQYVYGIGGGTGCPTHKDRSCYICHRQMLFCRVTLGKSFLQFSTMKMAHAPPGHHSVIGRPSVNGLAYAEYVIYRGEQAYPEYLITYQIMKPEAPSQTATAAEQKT
As to the kind of experiment: Inhibition of tankyrase in human DLD1 cells assessed as reduction in Wnt activity after 24 hrs by TCF-luciferase reporter gene assay. The format is cell-based. The conditions noted are these: dld-1.

Molecules are shown by their SMILES.

With `CC(C)(C)c1ccc(-c2nc3c(sc4ccccc43)c(=O)[nH]2)cc1`, the inhibition in assay [1] was found to be 10%. For the same compound, the IC50 at Tankyrase 1/2 amounted to 832 nM.

Usually inhibition stands for the relative decrease from the control value, in per cent. Usually IC50 stands for the midpoint of a concentration-inhibition curve.
